Assay results reported in paper PMC7862202 (Clinical Pharmacokinetics, 2020).

Assays:
[1] = cited from earlier work
[2] = test system: human plasma proteins; settings: cited from earlier work
[3] = cited from earlier work; remark: listed apart in the source
[4] = test system: EML4-ALK mutants; settings: read-out: IC90 range for EML4-ALK mutants; cellular assays; cited from earlier work
[5] = test system: native EML4-ALK; settings: read-out: IC90 for inhibition of native EML4-ALK; cellular assays; cited from earlier work
[6] = test system: patients with locally advanced or metastatic ALK-positive NSCLC; settings: 180 mg qd with a 7-day lead-in at 90 mg qd; crizotinib-refractory patients; cited from earlier work
[7] = cited from earlier work; remark: listed apart in the source
[8] = Population pharmacokinetic model; format: in vivo, human; settings: for Variability in CL/F explained by albumin: albumin as covariate in the final model
Procedure, shortened: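 Plasma measured by two validated LC/MS methods, combined range 0.1–2500 ng/mL. Inter-individual effects multivariate normal; residual error additive, proportional or mixed. Covariates tested on CL/F and V1/F in two steps. 1000 bootstrap replicates with replacement; 1000-replicate prediction-corrected VPC.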

[9] = cited from earlier work; remark: listed apart in the source
[10] = cited from earlier work; remark: listed apart in the source
[11] = test system: patients with ALK + NSCLC who are ALK inhibitor naive; settings: first interim analysis, blinded independent review committee; cited from earlier work
[12] = cited from earlier work; remark: listed apart in the source
[13] = cited from earlier work; remark: listed apart in the source
[14] = single oral 180-mg radiolabeled dose, healthy volunteers

COc1cc(N2CCC(N3CCN(C)CC3)CC2)ccc1Nc1ncc(Cl)c(Nc2ccccc2P(C)(C)=O)n1 [brigatinib]
Increase in unbound AUC0–∞, severe renal impairment vs normal renal function [1]: approximately twofold | Bound to human plasma proteins [2]: approximately 90% | Increase in unbound brigatinib systemic exposure (AUC0–∞), severe hepatic impairment (Child–Pugh C) [3]: approximately 37% | IC90 [4]: 0.022 to 0.762 µM | IC90 [5]: 0.038 µM | Median progression-free survival [6]: 16.7 months | Decrease in maximum plasma concentration following a high-fat meal [7]: 13% | Effect of a high-fat meal on AUC [7]: without a corresponding decrease in AUC | Variability in CL/F explained by albumin [8]: approximately 5% | Variability in CL/F explained by albumin ([8]; listed as Brigatinib): Albumin was included as a covariate on apparent clearance in the final population pharmacokinetic model, explaining approximately 5% of variability in apparent clearance. | Albumin covariate effect on CL/F, bootstrap median (2.5th to 97.5th percentile) ([8]; bootstrap of 1000 replicates): 0.656 (0.474–0.849) | CL/F, bootstrap median (2.5th to 97.5th percentile) ([8]; bootstrap of 1000 replicates): 10.6 (10.2–11.1) L/h | Mean transit time, bootstrap median (2.5th to 97.5th percentile) ([8]; bootstrap of 1000 replicates): 0.9 (0.8–1.0) h | Q1/F, bootstrap median (2.5th to 97.5th percentile) ([8]; bootstrap of 1000 replicates): 12.8 (10.5–16.2) L/h | Q2/F, bootstrap median (2.5th to 97.5th percentile) ([8]; bootstrap of 1000 replicates): 2.46 (1.09–4.76) L/h | V1/F, bootstrap median (2.5th to 97.5th percentile) ([8]; bootstrap of 1000 replicates): 208 (193–219) L | V2/F, bootstrap median (2.5th to 97.5th percentile) ([8]; bootstrap of 1000 replicates): 118 (83.6–147) L | V3/F, bootstrap median (2.5th to 97.5th percentile) ([8]; bootstrap of 1000 replicates): 82.3 (57.6–112) L | No. of transit compartments, bootstrap median ([8]; bootstrap of 1000 replicates, fixed): 2.35 (–) | Inter-individual variability of mean transit time, % (% CV) ([8]; final population PK model): 59 (7.5) % | Mean transit time, model estimate (% CV) ([8]; final population PK model): 0.9 (3.6) h | No. of transit compartments, model estimate ([8]; final population PK model, fixed at the population estimate): 2.35 | Mean transit time, model estimate (% CV) ([8]; final population PK model, listed as Brigatinib): 0.9 h | Higher CL/F at 95th percentile of albumin vs median albumin ([8]; predicted, higher than a patient with the median albumin value): ~20% | Lower CL/F at 5th percentile of albumin vs median albumin ([8]; predicted, lower than a patient with the median albumin value): approximately 22% | Overall radiolabeled dose recovered as unchanged drug [9]: Approximately 50% | Administered dose recovered in feces [9, 14]: approximately 65% | Administered dose recovered in urine [9, 14]: ~25% | Unchanged brigatinib in feces [9, 14]: 41% | Unchanged brigatinib in urine [9, 14]: 86% | Enzymes metabolizing the remainder to inactive or minor metabolites [10]: primarily by cytochrome P450 (CYP) 3A and CYP2C8 | Oral bioavailability [10]: orally bioavailable | 12-month event-free rate [11]: 67% | Permeability [12]: high | Solubility [13]: high
